Laboratory results as given in ChEMBL document CHEMBL1151249, “Cytotoxic and antimicrobial constituents of the bark of Diospyros maritima collected in two geographical locations in Indonesia” (J Nat Prod, 2004).
In brackets after ≈: the same amount, converted by molar mass. Activity calls are given as the source filed them. The rule behind the calls is not given here.

Columns and labels:
Staphylococcus aureus [1] = test: Antimicrobial activity against Staphylococcus aureus assessed as 99.9 % growth inhibition after 18 hrs by zone-of-inhibition assay; type: functional
Cryptococcus neoformans [2] = test: Antifungal activity against Cryptococcus neoformans after 18 hrs by zone-of-inhibition assay; type: functional, organism-based; conditions: Cryptococcus neoformans, 18 h
KB [3] = test: Cytotoxicity against human KB cells; type: functional, cell-based; conditions: read-out: ED50 (the source's name)
Micrococcus luteus [4] = test: Antimicrobial activity against Micrococcus luteus after 18 hrs by zone-of-inhibition assay; type: functional, organism-based
Mus musculus [5] = test: Toxicity in human LNCaP cell xenografted mouse at 50 mg/kg; type: organism-based; set-up: dose 50 mg/kg; conditions: in vivo
LNCaP [6] = test: Cytotoxicity against human LNCAP cells; type: functional; conditions: read-out: ED50 (the source's name)
Mus musculus [7] = test: Toxicity in human LU1 cell xenografted mouse at 50 mg/kg; type: organism-based; set-up: dose 50 mg/kg; conditions: in vivo
Candida albicans [8] = test: Antifungal activity against Candida albicans after 18 hrs by zone-of-inhibition assay; type: functional, organism-based; conditions: Candida albicans, 18 h
Lu1 [9] = test: Antitumor activity against human Lu1 cell xenografted mouse by hollow fiber assay; type: functional, cell-based
How it was run: (§1)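 Hollow fiber assay in mice with KB, LNCaP or Lu1 cells in fibers implanted at intraperitoneal and subcutaneous sites. Mice were treated by injection at doses from 1.25 to 10 mg/kg or up to 50 mg/kg. Tumor cell growth inhibition in the fibers was assessed at each site.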

Saccharomyces cerevisiae [10] = test: Antifungal activity against Saccharomyces cerevisiae after 18 hrs by zone-of-inhibition assay; type: functional, organism-based
Candida albicans [11] = test: Antimicrobial activity against Candida albicans assessed as 99.9 % growth inhibition after 18 hrs by zone-of-inhibition assay; type: functional
Staphylococcus aureus [12] = test: Antimicrobial activity against Staphylococcus aureus after 18 hrs by zone-of-inhibition assay; type: functional, organism-based
Cryptococcus neoformans [13] = test: Antifungal activity against Cryptococcus neoformans assessed as 99.9 % growth inhibition after 18 hrs by zone-of-inhibition assay; type: functional
KB [14] = test: Antitumor activity against human KB cell xenografted mouse by hollow fiber assay; type: functional, cell-based; how it was run: as §1
Aspergillus niger [15] = test: Antifungal activity against Aspergillus niger after 18 hrs by zone-of-inhibition assay; type: functional, organism-based
LNCaP [16] = test: Antitumor activity against human LNCAP cell xenografted mouse by hollow fiber assay; type: functional, cell-based; how it was run: as §1
Lu1 [17] = test: Cytotoxicity against human Lu1 cells; type: functional; conditions: read-out: ED50 (the source's name)
Micrococcus luteus [18] = test: Antimicrobial activity against Micrococcus luteus assessed as 99.9 % growth inhibition after 18 hrs by zone-of-inhibition assay; type: functional
Mycobacterium avium = test: Antimicrobial activity against Mycobacterium avium after 18 hrs by zone-of-inhibition assay; type: functional, organism-based
[19] = Cytotoxicity against human HUVEC; type: cell-based; conditions: HUVEC cells, read-out: ED50 (the source's name)
Saccharomyces cerevisiae [20] = test: Antifungal activity against Saccharomyces cerevisiae assessed as 99.9 % growth inhibition after 18 hrs by zone-of-inhibition assay; type: functional
[21] = test system: Mycolicibacterium smegmatis; test: Antimicrobial activity against Mycobacterium smegmatis assessed as 99.9 % growth inhibition after 18 hrs by zone-of-inhibition assay; type: functional
Mus musculus [22] = test: Toxicity in human KB cell xenografted mouse at 50 mg/kg; type: organism-based; set-up: dose 50 mg/kg; conditions: in vivo
[23] = test system: Mycolicibacterium smegmatis; test: Antimicrobial activity against Mycobacterium smegmatis after 18 hrs by zone-of-inhibition assay; type: functional, organism-based
Aspergillus niger [24] = test: Antifungal activity against Aspergillus niger assessed as 99.9 % growth inhibition after 18 hrs by zone-of-inhibition assay; type: functional

Work on CC1=CC(=O)c2c(O)ccc(-c3ccc(O)c4c3C(=O)C(C)=CC4=O)c2C1=O [MARITINONE] yielded an Activity (Staphylococcus aureus [1]) of 300 µg/mL, an IC50 (Cryptococcus neoformans [2]) of 20 µg/mL (≈ 53.4 µM) and an EC50 (KB [3]) of 0.3 µg/mL (≈ 0.801 µM). For the same compound, the IC50 (Micrococcus luteus [4]) was 200 µg/mL (≈ 534 µM), the Activity (Mus musculus [5]) was “Toxic” and the EC50 (LNCaP [6]) was 2.2 µg/mL (≈ 5.88 µM). For the same compound, the Activity (Mus musculus [7]) was “Toxic”, the IC50 (Candida albicans [8]) was 40 µg/mL (≈ 107 µM) and the Activity (Lu1 [9]) was “inactive”. It also gave an IC50 (Saccharomyces cerevisiae [10]) of 9 µg/mL (≈ 24 µM), an Activity (Candida albicans [11]) of 40 µg/mL and an IC50 (Staphylococcus aureus [12]) of 9 µg/mL (≈ 24 µM). The Activity (Cryptococcus neoformans [13]) was 200 µg/mL, the Activity (KB [14]) was “inactive” and the IC50 (Aspergillus niger [15]) was 40 µg/mL (≈ 107 µM). The Activity (LNCaP [16]) was “inactive”, the EC50 (Lu1 [17]) was 1.4 µg/mL (≈ 3.74 µM) and the Activity (Micrococcus luteus [18]) was >1000 µg/mL. The IC50 (Mycobacterium avium) was 600 µg/mL (≈ 1600 µM), the CC50 [19] was 2.2 µg/mL (≈ 5.88 µM) and the Activity (Saccharomyces cerevisiae [20]) was 80 µg/mL. The Activity [21] was 80 µg/mL, the Activity (Mus musculus [22]) was “Toxic” and the IC50 [23] was 20 µg/mL (≈ 53.4 µM). The Activity (Aspergillus niger [24]) was >1000 µg/mL.
